Results: PMC4017091 (Bioorganic & medicinal chemistry, 2013)
Entries after “also recorded” stand apart in the source; their conditions may differ. Each block holds one compound with its values, some of them ahead of it.

Tests used:
[1] = molecular target: T1, COX-2 (human recombinant) (Homo sapiens, UniProt P35354); experiment: COX-2 inhibition screening assay; type: biochemical; details: 50 μM compound; 2 mM arachidonic acid substrate
T1 sequence (P35354 18-604): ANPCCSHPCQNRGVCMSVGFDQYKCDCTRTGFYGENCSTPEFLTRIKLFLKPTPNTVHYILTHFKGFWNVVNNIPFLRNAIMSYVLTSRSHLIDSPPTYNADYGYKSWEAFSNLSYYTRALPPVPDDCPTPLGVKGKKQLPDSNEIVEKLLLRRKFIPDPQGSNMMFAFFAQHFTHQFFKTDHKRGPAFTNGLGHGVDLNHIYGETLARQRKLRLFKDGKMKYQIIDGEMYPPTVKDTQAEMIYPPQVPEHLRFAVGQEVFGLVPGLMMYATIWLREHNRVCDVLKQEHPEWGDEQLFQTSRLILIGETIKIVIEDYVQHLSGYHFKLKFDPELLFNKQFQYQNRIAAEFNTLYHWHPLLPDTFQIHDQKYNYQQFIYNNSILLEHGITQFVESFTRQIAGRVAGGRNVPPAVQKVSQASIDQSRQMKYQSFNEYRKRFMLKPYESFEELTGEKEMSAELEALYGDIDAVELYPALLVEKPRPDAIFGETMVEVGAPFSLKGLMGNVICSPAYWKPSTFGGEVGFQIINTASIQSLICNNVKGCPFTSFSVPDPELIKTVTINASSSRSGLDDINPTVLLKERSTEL
Summary of the method: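 Human recombinant COX-2 was diluted 1:1000 in 0.1 M Tris pH 8.0 with hematin. It was pre-incubated 5 min at room temperature with test compound from a 1.1 mM DMSO solution, or DMSO for the positive control. Freshly made TMPD and then arachidonic acid were added, with no arachidonic acid in negative controls. After 5 more min at room temperature, TMPD oxidation was read at 550 nm. Triplicate; mean with SD.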

human 5-LOX [2] = molecular target: T2, human 5-LOX (Homo sapiens, UniProt P09917); experiment: Human 5-LOX inhibition screening UV assay; type: biochemical; details: 50 μM compound; 100 μM linoleic acid substrate; 10 min pre-incubation
T2 sequence (P09917 1-674): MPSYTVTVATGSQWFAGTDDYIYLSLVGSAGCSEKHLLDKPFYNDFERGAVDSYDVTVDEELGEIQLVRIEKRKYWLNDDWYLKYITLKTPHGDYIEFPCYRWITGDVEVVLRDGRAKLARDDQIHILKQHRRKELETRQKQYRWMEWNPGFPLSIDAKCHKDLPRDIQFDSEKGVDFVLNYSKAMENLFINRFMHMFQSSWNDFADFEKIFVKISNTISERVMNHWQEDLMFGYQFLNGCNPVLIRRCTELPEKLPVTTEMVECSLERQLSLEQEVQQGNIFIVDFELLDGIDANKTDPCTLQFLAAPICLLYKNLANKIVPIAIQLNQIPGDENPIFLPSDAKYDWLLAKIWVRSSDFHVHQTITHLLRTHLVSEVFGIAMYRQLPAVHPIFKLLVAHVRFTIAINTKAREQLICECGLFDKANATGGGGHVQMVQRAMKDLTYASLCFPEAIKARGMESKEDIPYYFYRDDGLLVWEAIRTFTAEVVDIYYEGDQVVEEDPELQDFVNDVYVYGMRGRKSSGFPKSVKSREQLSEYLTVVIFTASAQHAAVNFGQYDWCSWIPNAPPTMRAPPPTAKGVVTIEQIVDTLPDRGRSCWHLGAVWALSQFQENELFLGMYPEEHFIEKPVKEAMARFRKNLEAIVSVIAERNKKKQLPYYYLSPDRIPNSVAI
Summary of the method: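 Human 5-LOX was diluted 1:4000 in 50 mM Tris pH 7.5 with 2 mM EDTA and 2 mM CaCl2, plus ATP (2 mM stock). It was pre-incubated 10 min at room temperature with test compound diluted from DMSO stock, or a DMSO-only control. Linoleic acid (20 mM ethanolic stock) was added, and HPOD conjugated diene formation was followed at 234 nm over 20 min. Residual activity was taken relative to the control. Three independent experiments; mean with SD.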

[3] = tested on: soybean lipoxygenase-1 (SLO-1); details: cited from earlier work
potato 5-lipoxygenase = details: cited from earlier work
human 5-LOX [4] = molecular target: T2, human 5-LOX; experiment: Michaelis-Menten enzyme kinetics of human 5-LOX versus ATP or linoleic acid; type: biochemical; details: for type of modulation versus linoleic acid: varied linoleic acid
h-5-LOX = molecular target: T3, h-5-LOX (Homo sapiens, UniProt P09917); experiment: h-5-LOX activity with arachidonic acid as substrate; type: biochemical; details: 50 μM compound; 100 μM arachidonic acid
T3 sequence (P09917 1-674): T2 sequence (P09917 1-674)

[5] = linoleic acid conversion, non-essential activation model

effect on COX-2 activity (in words) [1]: little inhibition
effect on h-5-LOX activity (in words) (human 5-LOX [2]): little inhibition
Compound: CCCCCCCCCCCCCCCc1cccc(O)c1C(=O)O [Compound 14, Anacardic acid, reference compound]

effect on COX-2 activity (in words) [1]: little inhibition
effect on h-5-LOX activity (in words) (human 5-LOX [2]): little inhibition
Compound: CCCCCCCCCCc1cccc(O)c1C(=O)O [Compound 15]

effect on COX-2 activity (in words) [1]: little inhibition
effect on h-5-LOX activity (in words) (human 5-LOX [2]): little inhibition
Compound: CCCCCc1cccc(O)c1C(=O)O [Compound 16]

Compound: CCCCCCCCCCCCCCCc1cc(O)cc(O)c1C(=O)O [Compound 17]
effect on h-5-LOX activity (in words) (human 5-LOX [2]): slight improvement in the inhibitory potency

Compound: CCCCCCCc1ccc(CCc2cc(O)cc(O)c2C(=O)O)cc1 [Compound 19]
effect on soybean lipoxygenase-1 (SLO-1) [3]: allosteric inhibitor

effect on h-5-LOX activity (in words) (human 5-LOX [2]): neither inhibition nor activation
Compound: CCCCCCCCCCCCCCOc1cccc(O)c1C(=O)O [Compound 21]
effect on potato 5-LOX (potato 5-lipoxygenase): strong activation; also recorded: allosteric activator

Compound: CCCCCOc1ccc(COc2cccc(O)c2C(=O)[O-])cc1.[K+] [Compound 23a, potassium 2-hydroxy-6-((4-(pentyloxy)benzyl)oxy)benzoate]
α (change in the affinity of substrate binding) (human 5-LOX [4]; [5]): 0.0438
β (change in the catalytic constant) (human 5-LOX [4]; [5]): 1.76
type of modulation versus ATP (human 5-LOX [4]; varied ATP, 100 μM linoleic acid): non-competitive activation
type of modulation versus linoleic acid (human 5-LOX [4]; 100 μM ATP): non-essential mixed type activation
activation of linoleic acid conversion versus compound concentration (human 5-LOX [4]; various concentrations of compound, linoleic acid substrate): concentration dependent activation
Vmax^app (human 5-LOX [4]; versus ATP, 12.5 μM 23a, 100 μM linoleic acid): 0.3861 ± 0.0073 µM/s
Vmax^app (human 5-LOX [4]; versus ATP, 25 μM 23a, 100 μM linoleic acid): 0.5236 ± 0.0137 µM/s
Vmax^app (human 5-LOX [4]; versus linoleic acid, 12.5 μM 23a, 100 μM ATP): 2.39 ± 0.07 µM/s
Vmax^app (human 5-LOX [4]; versus linoleic acid, 25 μM 23a, 100 μM ATP): 2.70 ± 0.05 µM/s
modulation of h-5-LOX activity toward arachidonic acid (h-5-LOX): no modulation; also recorded: no effect
effect on h-5-LOX activity (in words) (human 5-LOX [2]): strong activation

Compound: CCCCCCCOc1ccc(COc2cccc(O)c2C(=O)[O-])cc1.[K+] [Compound 23b, Potassium 2-((4-(heptyloxy)benzyl)oxy)-6-hydroxybenzoate]
effect on h-5-LOX activity (in words) (human 5-LOX [2]): no or little inhibition

Compound: CCCCCCCCCOc1ccc(COc2cccc(O)c2C(=O)[O-])cc1.[K+] [Compound 23c, Potassium 2-hydroxy-6-((4-(nonyloxy)benzyl)oxy)benzoate]
effect on h-5-LOX activity (in words) (human 5-LOX [2]): no or little inhibition

Compound: CC(C)CCCC(C)CCOc1ccc(COc2cccc(O)c2C(=O)[O-])cc1.[K+] (stereo not drawn) [Compound 23d, Potassium 2-((4-((3,7-dimethyloctyl)oxy)benzyl)oxy)-6-hydroxybenzoate]
Ki′ (dissociation constant of inhibitor to enzyme-substrate complex) (human 5-LOX [4]; linoleic acid conversion, mixed type inhibition model): 140 µM
type of modulation versus linoleic acid (human 5-LOX [4]; 100 μM ATP): mixed-type inhibition
Vmax^app (human 5-LOX [4]; versus linoleic acid, 25 μM 23d): 1.84 ± 0.25 µM/s
Vmax^app (human 5-LOX [4]; versus linoleic acid, 50 μM 23d): 1.47 ± 0.16 µM/s
modulation of h-5-LOX activity toward arachidonic acid (h-5-LOX): no modulation; also recorded: no effect

Compound: Oc1ccccc1-c1nc2ccccc2o1 [Compound 25, 2-(benzo[d]oxazol-2-yl)phenol]
effect on h-5-LOX activity (in words) (human 5-LOX [2]): did not inhibit; also recorded: no inhibition

Km (human 5-LOX [4]; read-out: Km of the substrate for h-5-LOX, no modulator): 600 µM
Compound: CCCCC/C=C\C/C=C\CCCCCCCC(=O)O [linoleic acid]
